{"source": "ChEMBL document CHEMBL4138195", "about": "“Discovery of novel propargylamine-modified 4-aminoalkyl imidazole substituted pyrimidinylthiourea derivatives as multifunctional agents for the treatment of Alzheimer's disease” (Eur J Med Chem, 2018)", "key": {"[1]": {"target": "T1, Amine oxidase [flavin-containing] A (Homo sapiens, UniProt P21397)", "T1 sequence (P21397 whole entry)": "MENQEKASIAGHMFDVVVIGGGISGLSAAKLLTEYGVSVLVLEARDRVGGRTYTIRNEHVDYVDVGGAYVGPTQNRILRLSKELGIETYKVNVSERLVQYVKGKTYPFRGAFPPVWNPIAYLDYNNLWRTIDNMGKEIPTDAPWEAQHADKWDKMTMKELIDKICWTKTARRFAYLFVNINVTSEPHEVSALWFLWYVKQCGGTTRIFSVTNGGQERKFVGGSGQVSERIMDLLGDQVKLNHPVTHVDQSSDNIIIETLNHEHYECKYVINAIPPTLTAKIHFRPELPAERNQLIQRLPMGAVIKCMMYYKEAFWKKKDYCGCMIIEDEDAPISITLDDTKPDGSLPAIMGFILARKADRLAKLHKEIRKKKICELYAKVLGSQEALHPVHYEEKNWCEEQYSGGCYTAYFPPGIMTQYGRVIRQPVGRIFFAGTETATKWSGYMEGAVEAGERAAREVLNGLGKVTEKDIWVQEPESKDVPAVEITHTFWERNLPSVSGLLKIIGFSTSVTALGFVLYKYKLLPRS", "assay": "Inhibition of recombinant human MAOA at 50 uM using p-tyramine as substrate preincubated for 15 mins followed by substrate addition measured after 15 mins by Amplex red reagent based fluorescence assay", "settings": "0.25 h", "method_in_brief": "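Recombinant human MAO-A (12.5 µg/mL) or MAO-B (75 µg/mL) preincubated 15 min at 37 °C with compound (diluted from 10 mM DMSO stock in 50 mM KH2PO4, pH 7.4). Amplex Red working solution added: 2 mM p-tyramine (MAO-A) or benzylamine (MAO-B), 2 U/mL HRP. After 15 min at 37 °C, fluorescence read (ex 545/em 590), background from enzyme-free wells subtracted.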"}, "[2]": {"assay": "Antioxidant activity assessed as trolox equivalent of AAPH radical scavenging activity preincubated for 10 mins followed by AAPH addition measured every 2 mins for 180 mins by ORAC-FL assay", "type": "functional", "method_in_brief": "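Compound at 20 µM (diluted from 10 mM DMSO stock in 75 mM phosphate, pH 7.4) with fluorescein (0.117 µM diluted) for 10 min at 37 °C, then AAPH (40 mM solution) added. Fluorescence (ex 485/em 535) read every 2 min for 180 min. […] Triplicate wells, ≥3 runs.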"}, "[3]": {"assay": "Metal chelating activity assessed as compound-Fe2+ complex formation at 40 uM in presence of FeSO4 after 30 mins by UV-visible spectrophotometric analysis", "method_in_brief": "(§1)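 UV–vis spectra (200–500 nm) of compound at 40 µM final, alone or with CuCl2, FeSO4, FeCl3 or ZnCl2 (20 µM final), after 30 min in 20 mM HEPES, 150 mM NaCl, pH 7.4, at room temperature.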"}, "[4]": {"assay": "Metal chelating activity assessed as compound-Fe3+ complex formation at 40 uM in presence of FeCl3 after 30 mins by UV-visible spectrophotometric analysis", "method_in_brief": "as §1"}, "[5]": {"assay": "Metal chelating activity assessed as compound-Zn2+ complex formation at 40 uM in presence of ZnCl2 after 30 mins by UV-visible spectrophotometric analysis", "method_in_brief": "as §1"}, "[6]": {"assay": "Antioxidant activity assessed as inhibition of Cu2+-mediated redox cycling induced hydroxyl radicals generation at 15 uM in presence of ascorbate by fluorescence assay", "method_in_brief": "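Hydroxyl radicals from Cu(II) (5 µM) and ascorbate (150 µM), with deferoxamine 1 µM, in PBS (20 mM, 100 mM NaCl, pH 7.4, 0.1% methanol). Ligand at 15 µM, with EDTA as positive control. Conversion of coumarin-3-carboxylic acid (50 µM) to fluorescent 7-hydroxy-CCA followed at 37 °C (ex 395/em 450 nm). Run in triplicate.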"}, "[7]": {"assay": "Inhibition of Cu2+-mediated amyloid beta (1 to 42) (unknown origin) aggregation at 50 uM after 24 hrs by dot blot assay", "method_in_brief": "(§2)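 Aβ1-42 (2000 µM stock in 1% ammonium hydroxide) diluted in […], pH 6.6. Peptide 25 µM ± Cu(II) 25 µM ± compound 50 µM, incubated 37 °C for 24 h. Samples spotted on nitrocellulose, blocked in 5% milk, probed overnight at 4 °C with A11 (oligomers) or 6E10 (total Aβ), HRP secondary, densitometry. N = 4, mean ± SEM; EGCG control.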"}, "[8]": {"assay": "Inhibition of Cu2+-induced amyloid beta (1 to 42 residues) (unknown origin) aggregation assessed as reduction in amyloid beta fibril load at 50 uM after 24 hrs by phosphotungstic acid staining-based transmission electron microscopic method", "method_in_brief": "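Aβ1-42 (25 µM) ± CuCl2 (25 µM) ± compound (50 µM) in HEPES/NaCl pH 6.6, incubated 24 h at 37 °C. Aliquots placed on carbon-coated copper grids for 30 min, stained 20 s with 2% phosphotungstic acid, imaged by TEM. Clioquinol as comparator.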"}, "Cortical neurone [9]": {"system": "Cortical neurone", "assay": "Cytotoxicity against E17 Sprague-Dawley rat primary cortical neurons at 10 to 30 uM after 24 hrs by MTT assay", "type": "cell-based"}, "Cortical neurone [10]": {"system": "Cortical neurone", "assay": "Cytotoxicity against E17 Sprague-Dawley rat primary cortical neurons at 100 uM after 24 hrs by MTT assay", "type": "cell-based", "method_in_brief": "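Primary cortical neurons from E17 SD rat embryos, trypsin-dissociated and cultured 9 days in neurobasal/B27 on poly-L-lysine (3×10^4 cells/well). Treated at 10, 30 and 100 µM for 24 h, with donepezil as reference. MTT (5 mg/mL, 10 µL) for 4 h at 37 °C, absorbance 490 nm, viability as % of vehicle-treated cells; mean ± SEM.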"}, "[11]": {"target": "Amyloid-beta precursor protein (Homo sapiens) (UniProt P05067)", "sequence (P05067 whole entry)": "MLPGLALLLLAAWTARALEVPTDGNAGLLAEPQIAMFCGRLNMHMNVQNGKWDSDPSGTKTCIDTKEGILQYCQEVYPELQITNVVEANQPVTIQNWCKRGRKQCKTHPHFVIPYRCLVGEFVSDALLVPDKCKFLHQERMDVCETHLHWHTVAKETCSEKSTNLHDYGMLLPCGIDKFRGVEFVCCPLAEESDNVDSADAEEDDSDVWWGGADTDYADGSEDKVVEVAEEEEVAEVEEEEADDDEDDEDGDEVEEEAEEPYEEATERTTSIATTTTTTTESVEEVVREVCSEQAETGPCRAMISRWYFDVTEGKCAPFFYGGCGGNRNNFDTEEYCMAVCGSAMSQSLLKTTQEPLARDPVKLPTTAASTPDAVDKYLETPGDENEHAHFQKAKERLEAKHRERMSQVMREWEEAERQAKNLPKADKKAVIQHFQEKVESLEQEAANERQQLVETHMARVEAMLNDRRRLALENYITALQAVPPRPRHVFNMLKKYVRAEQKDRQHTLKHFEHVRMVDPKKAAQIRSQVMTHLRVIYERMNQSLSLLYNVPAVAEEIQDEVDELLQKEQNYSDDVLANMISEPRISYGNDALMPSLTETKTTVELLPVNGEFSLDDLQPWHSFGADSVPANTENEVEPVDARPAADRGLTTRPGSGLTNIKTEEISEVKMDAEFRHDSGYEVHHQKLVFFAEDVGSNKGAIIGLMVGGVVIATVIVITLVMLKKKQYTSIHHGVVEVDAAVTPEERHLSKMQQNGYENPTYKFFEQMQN", "assay": "Inhibition of amyloid beta (1 to 42) peptide (unknown origin) self aggregation-induced cytotoxicity in E17 Sprague-Dawley rat primary cortical neurons assessed as neuroprotective activity by measuring increase in cell viability at 1 uM after 24 hrs by MTT assay", "method_in_brief": "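Rat E17 primary cortical neurons after 9 days in culture. Aβ1-42 samples, prepared as for the dot blot (± Cu2+, ± compound), added to the cultures at 1 µM for 24 h. Viability by MTT, normalized to the vehicle group. EGCG and clioquinol as positive controls.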"}, "Mus musculus": {"system": "Mus musculus", "assay": "Reversal of scopolamine-induced dementia in ICR mouse assessed as decrease in escape latency time at 30 mg/kg, po administered 40 mins prior to scopolamine-challenge by water maze test", "type": "functional, organism-based", "method_in_brief": "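Test compound as HCl salt, 30 mg/kg intragastric, given 40 min before scopolamine (4.5 mg/kg i.p.), which was given 20 min before the water maze. Escape latency and errors (entries into no-exit paths) recorded; mean ± SEM.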"}, "[12]": {"target": "Amyloid-beta precursor protein (Homo sapiens) (UniProt P05067)", "assay": "Inhibition of amyloid beta (1 to 42) (unknown origin) self aggregation at 50 uM incubated at 37 degC for 24 hrs by dot immunoblot assay", "method_in_brief": "as §2"}, "[13]": {"assay": "Inhibition of Cu2+-induced amyloid beta (1 to 42 residues) (unknown origin) aggregation at 50 uM incubated at 37 degC for 24 hrs by dot immunoblot assay", "method_in_brief": "as §2"}, "in vitro": {"assay": "in vitro", "settings": "PAMPA"}}, "note": "Calls of active or inactive are those of the source. The calls are words filed in the database; no cut-off is given here."}
{"smiles": "C#CCN(C)Cc1cn(-c2cc(NC(=S)NCC)ncn2)cn1", "values": [{"measurement": "inhibition at 50 µM", "setting": "[1]", "value": 20.2, "unit": "%"}, {"measurement": "Activity (umolequiv/umol)", "setting": "[2]", "value": 1.13}, {"measurement": "Activity", "setting": "[3]", "value": "inactive"}, {"measurement": "Activity", "setting": "[4]", "value": "inactive"}, {"measurement": "Activity", "setting": "[5]", "value": "inactive"}, {"measurement": "Activity", "setting": "[6]", "value": "Active"}, {"measurement": "inhibition", "setting": "[7]", "value": "Active"}, {"measurement": "inhibition", "setting": "[8]", "value": "Active"}, {"measurement": "Activity", "setting": "Cortical neurone [9]", "value": "Non-Toxic"}, {"measurement": "Activity", "setting": "Cortical neurone [10]", "value": "Toxic"}, {"measurement": "Activity", "setting": "[11]", "value": "inactive"}, {"measurement": "Activity", "setting": "Mus musculus", "value": "Active"}, {"measurement": "inhibition", "setting": "[12]", "value": "inactive"}, {"measurement": "inhibition", "setting": "[13]", "value": "Active"}, {"measurement": "Papp at 12 h, 100 ug/ml", "setting": "in vitro", "value": 3.16, "unit": "×10⁻⁶ cm/s"}]}
